How the values were obtained:
[1] = molecular target: Muscarinic acetylcholine receptor; experiment: Receptor binding affinity against Muscarinic acetylcholine receptor from guinea pig heart was determined using [3H]- QNB as radioligand; type: protein assay, Cavia porcellus
In short: (§1)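 Guinea pig hearts dissected in Krebs-Henseleit pH 7.4 with 1 mM PMSF, Polytron-homogenized in ice-cold 50 mM phosphate/PMSF buffer pH 7.4, ≤0.3 mg/mL protein. Competition against 2 nM (−)-[3H]QNB, triplicates at 25 °C for 80 min, 10 µM atropine nonspecific. Centrifugation, scintillation counting of pellets. Graphical IC50 to Ki by the Jacobs method; means ± SEM, 2–3 experiments.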

[2] = molecular target: Muscarinic acetylcholine receptor; experiment: Receptor binding affinity against Muscarinic acetylcholine receptor from guinea pig urinary bladder was determined using [3H]- QNB as radioligand; type: protein assay, Cavia porcellus
In short: (§2)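 Guinea pig urinary bladder dissected in PMSF-containing Krebs-Henseleit pH 7.4 and Polytron-homogenized in ice-cold 50 mM phosphate buffer pH 7.4 with 1 mM PMSF (≤0.3 mg/mL protein). Competition against 2 nM (−)-[3H]QNB; triplicates at 25 °C for 60 min; 10 µM atropine defines nonspecific binding. Pellets from centrifugation were scintillation counted. IC50 taken graphically, Ki by the Jacobs method; means ± SEM, 2–3 experiments.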

[3] = molecular target: Muscarinic acetylcholine receptor; experiment: Receptor binding affinity against Muscarinic acetylcholine receptor from guinea pig cerebral cortex was determined using [3H]- QNB as radioligand; type: tissue-based, Cavia porcellus
In short: (§3)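 Guinea pig cerebral cortex homogenized (Potter-Elvehjem) in ice-cold 50 mM Na/K phosphate buffer pH 7.4 with 1 mM PMSF, ≤0.3 mg/mL protein. Competition with (−)-[3H]QNB (2 nM final), triplicates incubated at 25 °C for 80 min, nonspecific binding with 10 µM atropine. Ended by centrifugation; pellets counted by scintillation. IC50 read graphically, converted to Ki by the Jacobs method; means ± SEM of 2–3 experiments.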

[4] = molecular target: Muscarinic acetylcholine receptor; experiment: Receptor binding affinity against Muscarinic acetylcholine receptor from guinea pig parotid gland was determined using [3H]- QNB as radioligand; type: protein assay, Cavia porcellus
In short: (§4)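 Guinea pig parotid glands dissected in Krebs-Henseleit pH 7.4 with 1 mM PMSF, Polytron-homogenized in ice-cold 50 mM phosphate/PMSF pH 7.4, ≤0.3 mg/mL protein. Displacement of 2 nM (−)-[3H]QNB, triplicates at 25 °C for 210 min, 10 µM atropine for nonspecific binding. Centrifugation, then pellet scintillation counting. Ki from graphical IC50 via the Jacobs correction; means ± SEM of 2–3 experiments.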

[5] = molecular target: Muscarinic acetylcholine receptor; experiment: Receptor binding affinity (Ki) for Muscarinic acetylcholine receptor (parotid glands) was determined by competition radioligand -[3H]- QNB binding assay; type: protein assay, Cavia porcellus
In short: as §4, with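 “counting.” for “counting. Ki from graphical IC50 via the Jacobs correction; means ± SEM of 2–3 experiments.”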

[6] = molecular target: Muscarinic acetylcholine receptor; experiment: Receptor binding affinity (Ki) for Muscarinic acetylcholine receptor (urinary bladder) was determined by competition radioligand -[3H]- QNB binding assay; type: protein assay, Cavia porcellus; in short: as §2
[7] = molecular target: Muscarinic acetylcholine receptor; experiment: Receptor binding affinity (Ki) against Muscarinic acetylcholine receptor (cerebral cortex) was determined by competition radioligand -[3H]- QNB binding assay; type: tissue-based, Cavia porcellus
In short: as §3, with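 “scintillation.” for “scintillation. IC50 read graphically, converted to Ki by the Jacobs method; means ± SEM of 2–3 experiments.”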

[8] = molecular target: Muscarinic acetylcholine receptor; experiment: Receptor binding affinity (Ki) for Muscarinic acetylcholine receptor (heart)was determined by competition radioligand -[3H]- QNB binding assay; type: protein assay, Cavia porcellus; in short: as §1
Cavia porcellus = organism: Cavia porcellus; experiment: Antimuscarinic potency using isolated guinea pig urinary bladder; type: functional
In short: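 Male guinea pigs (~300 g) killed and exsanguinated; urinary bladder smooth muscle strips mounted in 37 °C Krebs-Henseleit baths (pH 7.4, carbogen), ~5 mN resting tension, isometric tension recorded. A control cumulative carbachol curve was run, then washout, ≥15 min rest, and 60 min with a fixed antagonist concentration before a second curve. Dose ratio from graphical EC50s; KB = [A]/(r − 1).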

Compound	Ki [1] [nM]	Ki [2] [nM]	Ki [3] [nM]	Ki [4] [nM]	Ki [5] [nM]	Ki [6] [nM]	Ki [7] [nM]	Ki [8] [nM]	Kb (Cavia porcellus) [nM]
Fc1ccc2oc(C3=CN4CCC3CC4)cc2c1	34	37	6.3	30	–	–	–	–	–
O=Cc1ccc2oc(C3=CN4CCC3CC4)cc2c1	–	–	–	–	1571	1300	364	920	–
OCc1cc(I)cc2cc(C3=CN4CCC3CC4)oc12	1100	2460	480	2700	–	–	–	–	–
O=[N+]([O-])c1cc(I)c2oc(C3=CN4CCC3CC4)cc2c1	1900	1600	> 150	> 1000	–	–	–	–	–
O=Cc1cc(I)c2oc(C3=CN4CCC3CC4)cc2c1	–	–	–	–	1300	1000	221	517	–
OCc1cc(I)c2oc(C3=CN4CCC3CC4)cc2c1	462	802	197	970	–	–	–	–	–
Cc1cccc2cc(C3=CN4CCC3CC4)oc12	–	–	–	–	76	–	25	76	–
COc1cc(CO)cc2cc(C3=CN4CCC3CC4)oc12	5400	9400	3665	20000	–	–	–	–	10000
N#Cc1ccc2oc(C3=CN4CCC3CC4)cc2c1	–	–	–	–	236	–	60	160	–
C1=C(c2cc3cc(-c4ccccc4)ccc3o2)C2CCN1CC2	–	–	–	–	410	332	289	376	–
Cc1ccc2oc(C3=CN4CCC3CC4)cc2c1	–	–	–	–	295	364	116	238	–
N#Cc1cc(I)c2oc(C3=CN4CCC3CC4)cc2c1	–	–	440	–	–	–	–	–	–
C1=C(c2cc3cccc(-c4ccccc4)c3o2)C2CCN1CC2	–	–	–	–	410	330	135	260	–
C1=C(c2cc3ncccc3o2)C2CCN1CC2	61	83	21	110	–	–	–	–	–
Nc1ccc2oc(C3=CN4CCC3CC4)cc2c1	837	–	212	683	–	–	–	–	–

Further lines, with some results ahead:

Ki [1] [nM]	Ki [2] [nM]	Ki [3] [nM]	Ki [4] [nM]	Ki [5] [nM]	Ki [6] [nM]	Ki [7] [nM]	Ki [8] [nM]	Compound	Kb (Cavia porcellus) [nM]
1360	2000	330	1024	–	–	–	–	OCc1cccc2cc(C3=CN4CCC3CC4)oc12	–
–	–	–	–	56	107	20	72	C1=C(c2oc3ccccc3c2-c2ccccc2)C2CCN1CC2	148
–	–	–	–	109	156	39	86	Brc1ccc2oc(C3=CN4CCC3CC4)cc2c1	178
1840	2900	1400	10700	–	–	–	–	OCc1ccc2oc(C3=CN4CCC3CC4)cc2c1	13400
–	–	–	–	3023	1700	648	1612	O=Cc1cccc2cc(C3=CN4CCC3CC4)oc12	–
460	–	139	515	–	–	–	–	O=[N+]([O-])c1ccc2oc(C3=CN4CCC3CC4)cc2c1	–
–	–	–	–	204	–	25.3	77.8	Cc1c(C2=CN3CCC2CC3)oc2ccccc12	–
–	–	–	–	216	97	15	44	Brc1cccc2cc(C3=CN4CCC3CC4)oc12	123
–	–	–	–	2300	600	358	314	O=Cc1cc(I)cc2cc(C3=CN4CCC3CC4)oc12	–
–	–	–	–	7600	3900	1170	2040	COc1cc(C=O)cc2cc(C3=CN4CCC3CC4)oc12	–
–	–	–	–	161	116	40	106	Brc1c(C2=CN3CCC2CC3)oc2ccccc12	–

— ChEMBL document CHEMBL1129078, “3-(2-Benzofuranyl)quinuclidin-2-ene derivatives: novel muscarinic antagonists” (J Med Chem, 1996)
